According to ChEMBL document CHEMBL4014261, “Design, Synthesis, and Antimicrobial Evaluation of a Novel Bone-Targeting Bisphosphonate-Ciprofloxacin Conjugate for the Treatment of Osteomyelitis Biofilms” (J Med Chem, 2017):
Converted amounts (≈) assume the structure as drawn. The source made the active and inactive calls. The calls are words filed in the database; no cut-off is given here.

Experiments:
Staphylococcus aureus [1] = test: Antibacterial activity against methicillin-sensitive Staphylococcus aureus isolate 1 planktonic cells after 24 hrs by microdilution assay; format: functional; conditions: isolate 1, 24 h
Procedure, shortened: (§1)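 Planktonic cells at 1 × 10^5 CFU/mL were exposed to compound, and A580 was read at 0 h and after 24 h at 37 °C with shaking. Controls were medium plus microbes, with 1% (v/v) DMSO where the solvent was used. Relative cell number was calculated against the control. Results were confirmed by subculture in fresh medium (48 h, 37 °C) and plating. Conjugate concentrations were expressed as parent-antibiotic equivalents.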

Staphylococcus aureus [2] = test: Antibacterial activity against methicillin-sensitive Staphylococcus aureus isolate 2 planktonic cells after 24 hrs by microdilution assay; format: functional; conditions: isolate 2, 24 h; procedure, shortened: as §1
Staphylococcus aureus [3] = test: Antibacterial activity against methicillin-sensitive Staphylococcus aureus isolate 3 planktonic cells after 24 hrs by microdilution assay; format: functional; conditions: isolate 3, 24 h; procedure, shortened: as §1
Staphylococcus aureus [4] = test: Antibacterial activity against methicillin-sensitive Staphylococcus aureus isolate 4 planktonic cells after 24 hrs by microdilution assay; format: functional; conditions: isolate 4, 24 h; procedure, shortened: as §1
Staphylococcus aureus [5] = test: Antibacterial activity against methicillin-sensitive Staphylococcus aureus isolate 5 planktonic cells after 24 hrs by microdilution assay; format: functional; conditions: isolate 5, 24 h; procedure, shortened: as §1
Staphylococcus aureus [6] = test: Antibacterial activity against methicillin-sensitive Staphylococcus aureus isolate 6 planktonic cells after 24 hrs by microdilution assay; format: functional; conditions: isolate 6, 24 h; procedure, shortened: as §1
Staphylococcus aureus [7] = test: Antibacterial activity against methicillin-sensitive Staphylococcus aureus ATCC 6538 planktonic cells after 24 hrs by microdilution assay; format: functional; conditions: ATCC 6538, 24 h; procedure, shortened: as §1
Staphylococcus aureus [8] = test: Antibacterial activity against methicillin-resistant Staphylococcus aureus MR4-CIPS planktonic cells after 24 hrs by microdilution assay; format: functional
Procedure, shortened: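 Broth microdilution: 100 µL of 1 × 10^5 CFU/mL inoculum with graded compound concentrations, read at 580 nm before and after 24 h at 37 °C with shaking to prevent biofilm formation. Relative cell number is taken against medium + microbes controls, with 1% DMSO in the ciprofloxacin control. Growth is confirmed by 48 h subculture in fresh medium and by plating. MIC is expressed as parent-antibiotic equivalents.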

Staphylococcus aureus [9] = test: Antibacterial activity against methicillin-sensitive Staphylococcus aureus isolate 1 planktonic cells at 5 mg after 24 hrs by disc diffusion test; set-up: dose or concentration left out as unconfirmed; conditions: isolate 1, 24 h, read-out: DIZ
Staphylococcus aureus [10] = test: Antibacterial activity against methicillin-sensitive Staphylococcus aureus isolate 2 planktonic cells at 5 mg after 24 hrs by disc diffusion test; set-up: dose or concentration left out as unconfirmed; conditions: isolate 2, 24 h, read-out: DIZ
Staphylococcus aureus [11] = test: Antibacterial activity against methicillin-sensitive Staphylococcus aureus isolate 3 planktonic cells at 5 mg after 24 hrs by disc diffusion test; set-up: dose or concentration left out as unconfirmed; conditions: isolate 3, 24 h, read-out: DIZ
Staphylococcus aureus [12] = test: Antibacterial activity against methicillin-sensitive Staphylococcus aureus isolate 4 planktonic cells at 5 mg after 24 hrs by disc diffusion test; set-up: dose or concentration left out as unconfirmed; conditions: isolate 4, 24 h, read-out: DIZ
Staphylococcus aureus [13] = test: Antibacterial activity against methicillin-sensitive Staphylococcus aureus isolate 5 planktonic cells at 5 mg after 24 hrs by disc diffusion test; set-up: dose or concentration left out as unconfirmed; conditions: isolate 5, 24 h, read-out: DIZ
Staphylococcus aureus [14] = test: Antibacterial activity against methicillin-sensitive Staphylococcus aureus isolate 6 planktonic cells at 5 mg after 24 hrs by disc diffusion test; set-up: dose or concentration left out as unconfirmed; conditions: isolate 6, 24 h, read-out: DIZ
Staphylococcus aureus [15] = test: Antibacterial activity against methicillin-resistant Staphylococcus aureus MR4-CIPS planktonic cells at 5 mg after 24 hrs by disc diffusion test; set-up: dose or concentration left out as unconfirmed; conditions: read-out: DIZ
Staphylococcus aureus [16] = test: Bactericidal activity against Staphylococcus aureus ATCC 6538 biofilm using hydroxyapatite as substrate assessed as reduction in colony forming units after 24 hrs; format: functional
Procedure, shortened: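 Biofilms were started from a 1 McFarland suspension, allowed to adhere 4 h at 37 °C on HA discs or polystyrene well bottoms, then rinsed. They were exposed 24 h at 37 °C to TSB containing 0.24–125 mg/L compound. Cells were detached in 0.5% saponin by 1 min vortexing, serially diluted and plated on Columbia (S. aureus) or MacConkey (P. aeruginosa) agar, 37 °C, 24 h. Read-out was mean CFU/mm² ± SEM; HA area was measured by X-ray tomography.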

Pseudomonas aeruginosa = test: Bactericidal activity against Pseudomonas aeruginosa ATCC 15442 biofilm using hydroxyapatite as substrate assessed as reduction in colony forming units at 8 ug/ml at pH 4.8 to 7.4 after 24 hrs; format: functional
Staphylococcus aureus [17] = test: Antibiofilm activity against Staphylococcus aureus ATCC 6538 assessed as CFU counts at 100 ug/mL pretreated with HA for 24 hrs followed by organism inoculation measured after 24 hrs (reference value: 8.1 x 10^10CFU); format: functional
Procedure, shortened: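 HA discs were soaked 24 h at 37 °C in 2 mL compound solution, with DMSO or phosphate-buffer controls, then rinsed 3× with sterile water. Discs were inoculated with 2 mL of 0.5 McFarland S. aureus ATCC 6538 for biofilm formation. Biofilm CFU were counted after 24 h growth.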

Staphylococcus aureus [18] = test: Antibiofilm activity against Staphylococcus aureus ATCC 6538 assessed as CFU counts at 200 ug/mL pretreated with HA for 24 hrs followed by organism inoculation measured after 24 hrs (reference value: 8.1 x 10^10CFU); format: functional
Staphylococcus aureus [19] = test: Antibiofilm activity against Staphylococcus aureus ATCC 6538 assessed as CFU counts at 400 ug/mL pretreated with HA for 24 hrs followed by organism inoculation measured after 24 hrs (reference value: 8.1 x 10^10CFU); format: functional
[20] = test system: Aggregatibacter actinomycetemcomitans; test: Antibiofilm activity against Aggregatibacter actinomycetemcomitans D7S-1 serotype A at 5 mg after 24 hrs by disc diffusion assay; format: functional; conditions: read-out: DIZ
[21] = test system: Aggregatibacter actinomycetemcomitans; test: Antibiofilm activity against Aggregatibacter actinomycetemcomitans D7S-1 serotype A after 24 hrs by microdilution assay; format: functional
[22] = test system: Aggregatibacter actinomycetemcomitans; test: Antibiofilm activity against Aggregatibacter actinomycetemcomitans infected in jawbone peri-implant osteomyelitis Sprague-Dawley rat model assessed as bacterial count in bone per gram at 10 mg/kg, ip administered 3 times per week measured after 1 week post pharmacotherapy relative to control; format: functional
Procedure, shortened: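 Rats carried two titanium implants each, preinoculated with A. actinomycetemcomitans D7S-1 biofilm (10^9 CFU), placed bilaterally in palatal bone. One week after surgery, randomized groups received i.p. doses in sterile saline; the negative control was endotoxin-free saline. One week after treatment, 1 cm² peri-implant tissue and bone were homogenized in 0.5% saponin, serially diluted 10-fold and spread-plated on modified TSB (37 °C, 5% CO2, 48 h). Read-out was CFU/g and mean log10 reduction; analysts were blinded.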

Staphylococcus aureus [23] = test: microbe, parasite or virus in culture; set-up: dose or concentration left out as unconfirmed; conditions: ATCC 6538, 24 h, read-out: DIZ
Staphylococcus aureus [24] = test: Antibiofilm activity against Staphylococcus aureus ATCC 6538 assessed as reduction in bacterial adherence to HA at 15.6 to 250 ug/ml pretreated with HA for 24 hrs followed by organism inoculation measured after 24 hrs; format: functional
Procedure, shortened: (§2)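 HA spherules (final 10 mg/mL) in TSB were preincubated 24 h at 37 °C with shaking with compound (final 0.12–250 mg/L), then pelleted and the supernatant discarded. They were inoculated with 1 mL S. aureus at 10^5 CFU/mL. A580 was read at 0 and 24 h (37 °C, shaking) against controls without spherules and spherules without compound; spherules were also plated for CFU.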

Staphylococcus aureus [25] = test: Antibiofilm activity against Staphylococcus aureus ATCC 6538 assessed as reduction in bacterial adherence to HA at 0.24 to 7.8 ug/ml pretreated with HA for 24 hrs followed by organism inoculation measured after 24 hrs; format: functional; procedure, shortened: as §2
Staphylococcus aureus [26] = test: Bactericidal activity against Staphylococcus aureus ATCC 6538 biofilm using hydroxyapatite as substrate assessed as reduction in colony forming units at 0.24 to 250 ug/ml after 24 hrs; format: functional

O=C(O)c1cn(C2CC2)c2cc(N3CCNCC3)c(F)cc2c1=O [CIPROFLOXACIN]
MIC (Staphylococcus aureus [1]): 1 µg/mL (≈ 3.02 µM) | MIC (Staphylococcus aureus [2]): 0.25 µg/mL (≈ 0.754 µM) | MIC (Staphylococcus aureus [3]): 0.25 µg/mL (≈ 0.754 µM) | MIC (Staphylococcus aureus [4]): 1 µg/mL (≈ 3.02 µM) | MIC (Staphylococcus aureus [5]): 0.5 µg/mL (≈ 1.51 µM) | MIC (Staphylococcus aureus [6]): 1 µg/mL (≈ 3.02 µM) | MIC (Staphylococcus aureus [7]): 1 µg/mL (≈ 3.02 µM) | MIC (Staphylococcus aureus [8]): 1 µg/mL (≈ 3.02 µM) | zone of inhibition (Staphylococcus aureus [9]): 25 to 40 mm | zone of inhibition (Staphylococcus aureus [10]): 25 to 40 mm | zone of inhibition (Staphylococcus aureus [11]): 25 to 40 mm | zone of inhibition (Staphylococcus aureus [12]): 25 to 40 mm | zone of inhibition (Staphylococcus aureus [13]): 25 to 40 mm | zone of inhibition (Staphylococcus aureus [14]): 25 to 40 mm | zone of inhibition (Staphylococcus aureus [15]): 25 to 40 mm | MBIC90 (Staphylococcus aureus [16]): 8 µg/mL | Activity (Pseudomonas aeruginosa): inactive | Activity (Staphylococcus aureus [17]): Active | Activity (Staphylococcus aureus [18]): Active | Activity (Staphylococcus aureus [19]): Active | zone of inhibition at 5000 µg/disc [20]: > 40 mm | MIC90 [21]: 2 µg/mL (≈ 6.04 µM) | Activity [22]: 90% | zone of inhibition (Staphylococcus aureus [23]): 25 to 40 mm

O=C(O)c1cn(C2CC2)c2cc(N3CCN(C(=O)c4ccc(CC(P(=O)(O)O)P(=O)(O)O)cc4)CC3)c(F)cc2c1=O
MIC (Staphylococcus aureus [1]): 31.2 µg/mL (≈ 50 µM) | MIC (Staphylococcus aureus [2]): 31.2 µg/mL (≈ 50 µM) | MIC (Staphylococcus aureus [3]): 15.6 µg/mL (≈ 25 µM) | MIC (Staphylococcus aureus [4]): 62.5 µg/mL (≈ 100 µM) | MIC (Staphylococcus aureus [5]): 7.8 µg/mL (≈ 12.5 µM) | MIC (Staphylococcus aureus [6]): 15.6 µg/mL (≈ 25 µM) | MIC (Staphylococcus aureus [7]): 62.5 µg/mL (≈ 100 µM) | Activity (Staphylococcus aureus [24]): inactive | Activity (Staphylococcus aureus [25]): inactive | Activity (Staphylococcus aureus [26]): inactive
